SIRT5 block – sirtuin-5 (human) deacylase inhibition; Q9NXA8; Purified SirT5, succinyl-peptide AMC, trypsin-coupled fluorescence; inhibition, % at 15 µM; 1.1% of 330,000 active; in the data active = inhibition above about 15%
Target sequence (Q9NXA8 whole entry, looked up): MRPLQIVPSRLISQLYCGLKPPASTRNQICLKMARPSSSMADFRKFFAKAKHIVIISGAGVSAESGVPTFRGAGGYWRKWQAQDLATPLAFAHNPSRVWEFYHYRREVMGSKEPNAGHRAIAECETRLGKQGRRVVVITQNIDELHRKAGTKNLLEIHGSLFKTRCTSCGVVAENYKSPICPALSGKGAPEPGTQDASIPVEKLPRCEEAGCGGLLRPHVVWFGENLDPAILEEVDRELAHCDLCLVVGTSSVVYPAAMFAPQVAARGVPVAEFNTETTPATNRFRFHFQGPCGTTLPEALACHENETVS
DENV2 CPE – inhibitors of DENV2 cytopathic effect; DENV2-infected cells, cytopathic effect rescue, plate reader; CPE inhibition, % at 9.99 µM; 1.7% of 350,000 active; AID 651640; in the data active = CPE inhibition above about 20%, passing the limit was not always enough; tested in BHK-21 cells;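 also: 0% = median of neutral control wells and 100% = median of positive control wells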
S100A4 MyoIIA – inhibitors of human S100A4 binding to myosin IIA peptide; P26447; S100A4/TAMRA-MyoIIA peptide fluorescence polarization; inhibition, % at 10.7 µM; 0.14% of 360,000 active; AID 652163;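 active = mean inhibition of at least 70% across replicates, with every replicate also reaching that level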
Target sequence (P26447 whole entry, looked up): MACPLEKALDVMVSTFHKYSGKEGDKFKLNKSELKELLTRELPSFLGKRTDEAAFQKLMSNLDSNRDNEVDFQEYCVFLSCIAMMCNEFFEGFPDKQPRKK
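Test system: S100A4 monomer protein; Medium: HEPES pH 7.2 with CaCl2, KCl, NaCl, DTT, Triton; Probe or stimulus: TAMRA-labelled myosin IIA heavy-chain peptide probe, 5 nM; Doses: one dose per compound; Times: polarization read 5 min after assay mix addition, stable 5–60 min; Benchmarks: neutral control DMSO, positive control TFP.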
PGC1a acetyl inh – lowers PGC1a acetylation signal in U2OS cells; AID 651687; inhibition, % at 15.6 µM; 0.17% of 350,000 active; AlphaScreen anti-acetyl-lysine; with virally co-expressed GCN5 acetyltransferase;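 active = every replicate shows inhibition of at least 40%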;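 also: 0% = neutral control wells and 100% = positive control wells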
C2C12 statin – suppressors of simvastatin-induced myotoxicity in C2C12 myotubes. ATP luminescence, 48 h; scaled: DMSO 0, geranylgeraniol control 100. rescue of ATP level, % at 7.49 µM. 0.78% of 330,000 active;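 active = mean ATP rescue above about 67%, or every replicate alone reaching that limit, limit read from the data, passing the limit was not always enough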;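 also: myotubes were challenged with 10 µM simvastatin during compound exposure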
* hit, by the source's call; ? = inconclusive; . = no result given. This is a sample that favours compounds with a hit; in the whole collection about 2.9% have one here.

SMILES	SIRT5 block	DENV2 CPE	S100A4 MyoIIA	PGC1a acetyl inh	C2C12 statin
CC(C)NC(=O)Nc1ccc2c(c1)C(=O)N([C@H](C)CO)C[C@@H](C)[C@H](CN(C)Cc1ccc(C(F)(F)F)cc1)OCCCC[C@H](C)O2	5	2	8	3	.
Cc1ccccc1S(=O)(=O)N1CC(=O)N2[C@H](CO)[C@@H](c3ccc(C#CC4CC4)cc3)[C@@H]2C1	2	4	7	-2	.
O=C1COCCOCCOCCOCC(=O)NCCN1	-3	26*	1	15	-1
C[C@@H]1CN([C@@H](C)CO)S(=O)(=O)c2ccc(C3=CCCCC3)cc2O[C@@H]1CN(C)C(=O)Cc1ccccc1	18*	?	-16	-4	-97
C[C@H]1CN([C@@H](C)CO)C(=O)Cc2cc(NS(=O)(=O)c3ccc(F)cc3)ccc2O[C@@H]1CN(C)Cc1ccc(C(F)(F)F)cc1	20*	4	17	-5	63
COc1ccc(S(=O)(=O)Nc2ccc3c(c2)CC(=O)N([C@@H](C)CO)C[C@@H](C)[C@H](CN(C)S(=O)(=O)c2ccc(C)cc2)O3)cc1	19*	1	-2	-1	23
O=C1c2ccccc2CN1CCSC(=S)N1CCOCC1	-1	21*	-4	2	.
CCC(=O)Nc1ccc2c(c1)C(=O)N(C)[C@@H]1CC[C@@H](CC(=O)NCC3CCCCC3)O[C@H]1CO2	-1	11	3	-8	-15
O=C1c2cccc([N+](=O)[O-])c2C(=O)N1c1ccccc1	1	4	4	4	-9
COc1ccc(NC(=O)Nc2ccc3c(c2)C(=O)N([C@H](C)CO)C[C@H](C)[C@H](CN(C)Cc2ccc4c(c2)OCO4)OCCCC[C@@H](C)O3)cc1	0	-12	5	4	.
COc1ccccc1N=C1SC(C(=O)Nc2cccc(Cl)c2Cl)C(N)=C1C(N)=O (stereo unspecified)	21*	5	-7	-9	.
CCOC(=O)C(C)C1(O)c2ccccc2-c2ncccc21 (stereo unspecified)	-3	.	-2	-3	106*
COc1ccccc1Cc1c(-c2cccc(Br)c2)nc2c(C)cc(Br)cn12	19*	5	-6	15	0
COc1ccccc1Cn1c(=S)[nH]c2cc(C(=O)N3CCN(c4ccccc4OC)CC3)ccc2c1=O	6	9	0	3	-46
Cc1ccc(C(=O)NCC2(c3ccccc3)CCCC2)cc1	.	.	.	-19	121*
O=C(C[C@@H]1C=C[C@H](NS(=O)(=O)c2ccc(F)cc2)[C@@H](CO)O1)NCc1ccc(Cl)c(Cl)c1	0	-2	4	1	11
COc1ccc(CN(C)C[C@H]2Oc3ccc(NS(C)(=O)=O)cc3CC(=O)N([C@H](C)CO)C[C@@H]2C)cc1	-3	-5	1	13	-5
C[C@H]1CN([C@@H](C)CO)C(=O)Cc2cc(NS(=O)(=O)c3cccs3)ccc2O[C@@H]1CN(C)S(=O)(=O)c1ccccc1	-3	41*	14	6	6
Cc1[nH]c2ccc(C(C)C)cc2c1CC(=O)O	-4	6	-2	76*	1
FC(F)(F)c1ccc(Cl)c(CN2CCN(c3ncc(Cc4ccccc4)cn3)CC2)c1	-1	1	17	.	.
C[C@@H]1CN([C@H](C)CO)C(=O)c2cc(NS(=O)(=O)c3cccs3)ccc2O[C@@H](C)CCCCO[C@H]1CN(C)CC1CC1	2	-11	-4	7	.
COc1ccc(S(=O)(=O)N2CCCc3nc(C)c(C)cc32)cc1	.	-7	1	.	.
COc1ccc(NC(=O)Nc2ccc3c(c2)C(=O)N([C@H](C)CO)C[C@H](C)[C@H](CN(C)C(=O)Nc2ccc(C(F)(F)F)cc2)OCCCC[C@@H](C)O3)cc1	5	-3	-17	15	.
COc1ccc2c3c([nH]c2c1)[C@H](CO)N(Cc1nccs1)CC31CCN(C(=O)C2CC2)CC1	-4	-1	42	.	.
CCn1c2ccccc2c2cc(NC(=O)CSc3nnnn3-c3ccccc3)ccc21	.	.	.	5	-30
SMILES	SIRT5 block	DENV2 CPE	S100A4 MyoIIA	PGC1a acetyl inh	C2C12 statin
COc1ccc(C#Cc2cnc3c(c2)C(=O)N([C@@H](C)CO)C[C@H](C)[C@@H](CN(C)CC2CCCC2)O3)cc1	3	0	-1	-14	1
C[C@H]1CN([C@@H](C)CO)C(=O)CCCn2nncc2CO[C@@H]1CN(C)S(=O)(=O)c1ccc2ccccc2c1	-2	-4	-1	8	1
O=C(COc1ccccc1/C=C1\SC(=O)NC1=O)Nc1ccc(F)cc1	-3	.	0	7	.
Cc1noc(C)c1NC(=O)N(C)C[C@@H]1Oc2ccc(NC(=O)C3CCCCC3)cc2CC(=O)N([C@@H](C)CO)C[C@@H]1C	-6	31*	-2	6	-19
O=[N+]([O-])c1cccnc1NCCNc1ncc(C(F)(F)F)cc1Cl	.	.	.	-1	136*
O=C1NN(c2ccc(Cl)cc2)C(=O)/C1=C\c1ccc(-c2cccc(C(=O)O)c2)o1	28*	-5	-9	0	.
O=C(c1ccccc1)N1CC[C@@H]2[C@H]1c1cc(C#Cc3ccccc3F)ccc1N[C@@H]2CO	1	0	2	5	24
N#Cc1ccccc1CSc1nc2ccc(NC(=O)c3ccccc3C(=O)O)cc2s1	-3	13	-2	-3	.
COCCn1c(SC(C)C(=O)Nc2ncc(Cl)cc2Cl)nc2ccccc21 (stereo unspecified)	.	.	.	44*	.
C[C@@H]1CN([C@H](C)CO)C(=O)c2cc(NC(=O)Nc3ccc(C(F)(F)F)cc3)ccc2O[C@@H]1CN(C)Cc1ccc(C(=O)Nc2ccccc2N)cc1	1	-8	-1	21	113*
COc1ccc(C2/C=C\CN(S(=O)(=O)c3cccc4cccnc34)CC(=O)N2Cc2ccc(F)cc2)cc1 (stereo unspecified)	.	-6	91*	-3	12
COc1ccc2c3c([nH]c2c1)[C@@H](CO)N(C(=O)C1CCOCC1)CC31CN(C)C1	.	90*	.	-3	.
CCCCn1nnc(NC(=S)NC(=O)c2cccs2)n1	21*	-5	-3	.	.
COCC(=O)N(C)C[C@H]1[C@H](c2ccccc2)[C@@H](CO)N1C(=O)Cc1ccncc1	20*	10	6	11	5
O=C1CNC[C@H]2[C@H](c3ccc(C4=CCCCC4)cc3)[C@H](CO)N12	0	-9	17	3	.
COCC(=O)N1CC2(C1)[C@@H](c1ccccc1)[C@@H](CO)N2C(=O)c1ccncc1	2	30*	70	15	.
O=C(CN1C(=O)CCC1=O)Nc1ccc2c3c(cccc13)CC2	.	.	.	9	92*
COc1ccc(NC(=O)N(C)C[C@H]2OCCCC[C@H](C)Oc3ccc(NS(=O)(=O)c4ccc(F)cc4)cc3C(=O)N([C@@H](C)CO)C[C@@H]2C)cc1	11	?	6	9	.
